Measured values as given in article PMC7145530 (Nucleic Acids Research, 2019).
Blank lines part the entries; values can stand above or below the molecule they belong to.

What was measured:
[1] = test system: RAD51B; assay: Yeast two-hybrid with RAD51B; format: binding, human; settings: pGBKT7-RAD51C or pGBKT7-RAD51CΔ42-52
[2] = test system: RAD51; assay: Yeast two-hybrid with RAD51; format: binding, human; settings: pGBKT7-RAD51C or pGBKT7-RAD51CΔ42-52
[3] = target: T1, ALKBH3 (Homo sapiens, UniProt Q96Q83); assay: Demethylation assay by direct detection of formaldehyde; format: biochemical
T1 sequence (Q96Q83 1-286): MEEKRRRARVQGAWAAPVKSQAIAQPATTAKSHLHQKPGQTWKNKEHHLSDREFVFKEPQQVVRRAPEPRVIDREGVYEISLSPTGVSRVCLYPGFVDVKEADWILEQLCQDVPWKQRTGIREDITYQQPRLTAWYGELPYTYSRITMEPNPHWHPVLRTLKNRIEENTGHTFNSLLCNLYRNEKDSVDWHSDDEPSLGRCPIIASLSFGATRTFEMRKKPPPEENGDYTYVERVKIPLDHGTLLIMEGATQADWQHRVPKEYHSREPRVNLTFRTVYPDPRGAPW

[4] = target: T1, ALKBH3; assay: Yeast two-hybrid with ALKBH3; format: binding; settings: strain pJ69-4A; growth on dropout plates and lacZ reporter
Summary of the method: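 Full-length ALKBH2 or ALKBH3 fused to Gal4 binding domain (pGBKT7) was co-transformed with Gal4 activation domain (pACT2) fusions of RAD51, RAD51B, RAD51C, RAD51D, XRCC2 or XRCC3, or empty vectors. Transformants were selected on SD -Leu -Trp plates at 30°C for 2–3 days, then spotted on -His (triple) or -His -Ade (quadruple) dropout plates. lacZ was scored qualitatively by X-gal filter assay.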

[5] = target: T1, ALKBH3; assay: Demethylation assay by dot-blot analysis, 3′-tailed DNA; format: biochemical; settings: ALKBH3 0.4 μM, RAD51C or RAD51CΔ42–52 8 μM, 3′-tailed DNA 8 μM, anti-3meC antibody
[6] = target: T1, ALKBH3; assay: Co-immunoprecipitation; format: binding; settings: for co-immunoprecipitation of endogenous ALKBH3: NCI-H23 and PC-3, Flag-HA-RAD51C constructs
[7] = test system: GST-ALKBH3; assay: GST pull-down of His-RAD51C constructs; format: binding, human; settings: 150 μg GST-ALKBH3, ∼100 μg His-protein, room temperature, 2 h; MNase
Summary of the method: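 His-RAD51C, full-length or Δ42–52, was expressed in E. coli BL21-CodonPlus(DE3)-RIL (1 mM IPTG, 16°C, 18 h) and purified on Ni-NTA. It was incubated with GST-ALKBH3 bound to glutathione beads in 25 mM Tris pH 7.5, 1 mM CaCl₂ and 500 mM NaCl, with 10 U micrococcal nuclease. In competition runs, RAD51C 42–52 or 33–41 peptide was added at 50, 250 or 500 μM. Bound protein was detected by SDS-PAGE and anti-6xHis western blot.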

[8] = test system: mutant ALKBH3 (H191A, D193A and H257A); assay: Demethylation assay with mutant ALKBH3; format: biochemical, human; settings: mutant ALKBH3 0.2 μM, RAD51C 4.0 μM
[9] = test system: XRCC3; assay: Yeast two-hybrid with XRCC3; format: binding, human; settings: pGBKT7-RAD51C or pGBKT7-RAD51CΔ42-52
[10] = target: T1, ALKBH3; assay: Steady-state; format: biochemical
[11] = test system: RAD51D; assay: Yeast two-hybrid with RAD51D; format: binding, human; settings: pGBKT7-RAD51C or pGBKT7-RAD51CΔ42-52
[12] = test system: NCI-H23 cells; assay: Calcein-AM viability assay, NCI-H23; format: cell-based, human; settings: MMS 400 μM, 48 h; knockdown of RAD51C, ALKBH3, or both
Summary of the method: (§1)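 NCI-H23 cells grown in DMEM with 10% FBS at 37°C and 5% CO₂. Stable shRNA knockdown made by electroporation and 1 μg/ml puromycin selection for 30 days; the control shRNA targets luciferase. After MMS, cells were stained 30 min at 37°C with 2 μM Calcein AM in PBS and imaged by inverted fluorescence microscope. Percent MMS-induced cytotoxicity was plotted.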

[13] = test system: NCI-H23 cells; assay: Cell survival assay; format: cell-based, human; settings: MTT, MMS 50–400 μM, 48 h
Summary of the method: (§2)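 Stable shRNA-knockdown cells (luciferase shRNA as control) seeded at 5000 per well in triplicate. MMS (0, 50, 100, 200, 300, 400 μM) was given continuously for 48 h. Medium was then replaced with 0.5 mg/ml MTT for 4 h at 37°C in the dark, formazan solubilised and A570 read. Percent viability given as mean ± SD from four experiments.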

[14] = test system: PC-3 cells; assay: Calcein-AM viability assay, PC-3; format: cell-based, human; settings: MMS 400 μM, 48 h; knockdown of RAD51C, ALKBH3, or both
Summary of the method: as §1, with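 “PC-3” for “NCI-H23”, “Ham's F-12 GlutaMAX” for “DMEM”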

[15] = test system: PC-3 cells; assay: Cell survival assay; format: cell-based, human; settings: MTT, MMS 50–400 μM, 48 h
Summary of the method: as §2

[16] = test system: PC3 cells; assay: Immunofluorescence of 3meC, PC3; format: cell-based, human; settings: 48 h
Summary of the method: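 Stable RAD51C and/or ALKBH3 shRNA-knockdown PC3 cells were grown on chamber slides with MMS, then fixed in 4% formaldehyde (15 min, RT). DNA was denatured in 1.5 M HCl for 30 min and neutralised with sodium borate pH 8.5. Cells were permeabilised (0.1% Triton X-100), blocked (1% BSA), stained with anti-3meC overnight at 4°C, then Alexa-594 secondary, with DAPI counterstain. Signal was quantified as mean ± SE of three independent assays by Student's t-test.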

[17] = test system: MEFs, CHO and DT40 cell lines lacking RAD51C; cancer cells lacking ALKBH3; settings: cited from earlier work
[18] = test system: NCI-H23 cells; assay: Immunofluorescence of 3meC, NCI-H23; format: cell-based, human; settings: stable RAD51C knockdown NCI-H23, MMS 400 μM, 48 h; at least 50 cells counted
Summary of the method: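 RNAi-resistant Flag-HA-RAD51C, wild-type or Δ42–52, was electroporated into stable RAD51C-knockdown cells 24 h before MMS. Cells were fixed in formaldehyde, denatured in HCl, then co-stained for anti-HA (recombinant protein) and anti-3meC, with DAPI. Images were taken by fluorescence microscopy and signals quantified.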

[19] = HEK-293T, Flag-HA-RAD51C constructs and Myc-ALKBH3 co-expressed, anti-Flag
[20] = 3′-tailed DNA 0.6–9.6 μM, ALKBH3 0.2 μM, RAD51C or RAD51CΔ42–52 4 μM, FDH-coupled
[21] = combined RAD51C and ALKBH3 knockdown
[22] = stable RAD51C and ALKBH3 knockdown

effect of ATP exclusion or ATP-γ-S on RAD51C stimulation ([3]; ALKBH3 0.2 μM, RAD51C 4.0 μM): did not affect the results
yeast two-hybrid interaction with ALKBH3 [4]: robust interaction
Molecule: RAD51C: human RAD51 paralogue, recombinant or expressed (tag-less, His-tag or Flag-HA)
yeast two-hybrid interaction with RAD51B [1]: interacted strongly
yeast two-hybrid interaction with RAD51 [2]: weak interaction
formaldehyde release, RAD51C only ([3]; RAD51C without ALKBH3): did not result in any formaldehyde release
effect on 3meC level [5]: reduction in the levels of 3meC in 3′-tailed DNA was higher compared to the ALKBH3 alone
co-immunoprecipitation of ALKBH3 [6, 19]: ALKBH3 was immunoprecipitated with RAD51C
co-immunoprecipitation of endogenous ALKBH3 ([6]; anti-Flag): immunoprecipitated endogenous ALKBH3 in both the cell lines
co-immunoprecipitation of ALKBH3 ([6]; PC-3, endogenous proteins, anti-RAD51C antibody): ALKBH3 could indeed be immunoprecipitated with RAD51C
pull-down by GST-ALKBH3 [7]: could be pulled down by GST-ALKBH3
effect on mutant ALKBH3 activity [8]: indistinguishable from the mutant ALKBH3 alone
yeast two-hybrid interaction with XRCC3 [9]: interacted strongly
Km [10, 20]: 1.7 µM
kcat/KM [10, 20]: 2.6 min^-1μM^-1
Vmax ([10]; 3′-tailed DNA, RAD51C 4 μM with ALKBH3 0.2 μM): increased the Vmax for ALKBH3 reaction
yeast two-hybrid interaction with RAD51D [11]: weak interaction

Molecule: COS(C)(=O)=O [MMS, methyl methanesulphonate]
MMS sensitivity (Calcein-AM) [12]: MMS sensitive
cell survival, combined knockdown [13, 21]: severe cell survival defect
cell proliferation [13, 22]: significantly affected
MMS sensitivity (Calcein-AM) [14]: MMS sensitive
cell survival, combined knockdown [15, 21]: severe cell survival defect
cell proliferation [15, 22]: significantly affected
3meC accumulation in nucleus ([16]; MMS 400 μM, ALKBH3 knockdown): a number of cells showed 3meC accumulation in the nucleus
3meC level, effect less than ALKBH3 knockdown ([16]; MMS 400 μM, RAD51C knockdown): ~50%
3meC accumulation in nucleus ([16]; MMS 400 μM, combined RAD51C and ALKBH3 knockdown): 3meC accumulation in the nucleus in a manner epistatic with ALKBH3 knockdown
3meC signal in nucleus ([16]; MMS 400 μM, control shRNA): no visible signal for 3meC were detected in the nucleus
MMS sensitivity [17]: MMS sensitivity

yeast two-hybrid interaction with ALKBH3 [4]: completely abolished
co-immunoprecipitation of ALKBH3 [6, 19]: not with RAD51CΔ42–52
B1: RAD51CΔ42–52 (protein)
chain: MRGKTFRFEMQRDLVSFPLSPAVRVKLVSAGFQTAEELLEVSKAEALETLQIIRRECLTNKPRYAGTSESHKKCTALELLEQEHTQGFIITFCSALDDILGGGVPLMKTTEICGAPGVGKTQLCMQLAVDVQIPECFGGVAGEAVFIDTEGSFMVDRVVDLATACIQHLQLIAEKHKGEEHRKALEDFTLDNILSHIYYFRCRDYTELLAQVYLLPDFLSEHSKVRLVIVDGIAFPFRHDLDDLSLRTRLLNGLAQQMISLANNHRLAVILTNQMTTKIDRNQALLVPALGESWGHAATIRLIFHWDRKQRLATLYKSPSQKECTVLFQIKPQGFRDTVVTSACSLQTEGSLSTRKRSRDPEEEL
modifications: left off: Gal4 activation domain, end not stated, kept
yeast two-hybrid interaction with RAD51B [1]: interacted strongly
yeast two-hybrid interaction with RAD51 [2]: weak interaction
effect on 3meC level [5]: could not result in any significant reduction in the levels of 3meC compared to ALKBH3 alone
co-immunoprecipitation of endogenous ALKBH3 ([6]; anti-Flag): significantly reduced amount of endogenous ALKBH3 was immunoprecipitated
pull-down by GST-ALKBH3 [7]: could not be pulled down by GST-ALKBH3
yeast two-hybrid interaction with XRCC3 [9]: interacted strongly
3meC signal increase after mutant expression ([16]; stable RAD51C knockdown PC3, MMS 400 μM, at least 50 cells counted): at least 50%
kcat/KM [10, 20]: 1.42 min^-1μM^-1
yeast two-hybrid interaction with RAD51D [11]: weak interaction
3meC signal increase after mutant expression [18]: at least 50%
